Active and inactive are the calls of the source. The rule behind the calls is not given here.
Columns and labels:
[1] = target: T1, Tyrosine-protein phosphatase non-receptor type 1 (Homo sapiens, UniProt P18031); assay: Inhibition of PTP1B
T1 sequence (P18031 whole entry): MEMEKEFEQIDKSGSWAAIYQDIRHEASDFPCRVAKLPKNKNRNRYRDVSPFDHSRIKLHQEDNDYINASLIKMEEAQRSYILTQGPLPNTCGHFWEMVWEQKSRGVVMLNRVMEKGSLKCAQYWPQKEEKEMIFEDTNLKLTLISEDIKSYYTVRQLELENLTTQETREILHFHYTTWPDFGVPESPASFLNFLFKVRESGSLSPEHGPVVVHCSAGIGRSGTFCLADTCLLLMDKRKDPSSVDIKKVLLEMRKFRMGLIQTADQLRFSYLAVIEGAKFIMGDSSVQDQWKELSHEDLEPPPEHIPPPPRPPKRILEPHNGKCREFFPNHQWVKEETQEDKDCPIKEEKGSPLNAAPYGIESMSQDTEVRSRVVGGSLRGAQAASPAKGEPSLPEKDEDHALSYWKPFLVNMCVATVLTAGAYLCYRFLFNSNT

[2] = target: T2, Tyrosine-protein phosphatase non-receptor type 2 (Homo sapiens, UniProt P17706); assay: Inhibition of TC-PTP
T2 sequence (P17706 whole entry): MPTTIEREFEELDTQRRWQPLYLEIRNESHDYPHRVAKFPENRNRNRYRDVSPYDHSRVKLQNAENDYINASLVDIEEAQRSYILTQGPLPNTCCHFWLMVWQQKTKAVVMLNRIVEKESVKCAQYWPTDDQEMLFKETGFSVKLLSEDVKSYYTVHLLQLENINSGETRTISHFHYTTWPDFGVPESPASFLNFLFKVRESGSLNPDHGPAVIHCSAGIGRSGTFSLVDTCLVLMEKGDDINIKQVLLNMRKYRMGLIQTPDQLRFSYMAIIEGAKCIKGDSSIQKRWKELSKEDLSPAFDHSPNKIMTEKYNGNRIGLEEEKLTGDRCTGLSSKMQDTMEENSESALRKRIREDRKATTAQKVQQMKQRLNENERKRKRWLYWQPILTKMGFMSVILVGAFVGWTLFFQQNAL
Summary of the method: (§1)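 Phosphatase activity was measured as p-nitrophenyl phosphate hydrolysis (2 mM pNPP in the reaction) over a range of inhibitor concentrations to derive IC50. Conditions were identical for all enzymes except enzyme level: PTP1B 40 nM, E. coli-expressed SHP-1 catalytic domain 100 nM, E. coli-expressed YPTP1 15 nM, LAR-D1 and TC-PTP 33 units/mL. Ki was calculated as IC50 = Ki(1+[S]/KM). Mean ± SD of two or more experiments.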

Mus musculus [3] = assay: Antiobesity activity in high fat diet-induced obese C57BL/6J Jms Slc mouse model assessed as body weight gain at 143 mg/kg/day, po for 4 weeks administered with high fat diet (Rvb= 4.88 +/- 0.46 g); format: functional
Summary of the method: (§2)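 Male C57BL/6J Jms Slc mice were acclimatized 1 wk on low-fat diet (10% kcal fat), then fed high-fat diet (45% kcal fat) ad libitum for 8 wk. They were split into groups of equal mean body weight and given HFD or HFD with drug mixed into the food (2.0 g/kg diet; DMSO plus 1% aqueous polyglycerol fatty acid ester) for 4 wk. Read-outs: weight gain and feed efficiency (weight gain/kcal ×100).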

Mus musculus [4] = assay: Antiobesity activity in high fat diet-induced obese C57BL/6J Jms Slc mouse model assessed as retroperitoneal fat at 143 mg/kg/day, po for 4 weeks administered with high fat diet followed by 5 days recovery period on their own high fat diet with drug (Rvb= 0.69 +/- 0.06 g); format: functional
Summary of the method: (§3)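 Obesity was induced by HFD (45% kcal fat) for 8 wk, followed by 4 wk of HFD or HFD with drug in the diet (2.0 g/kg diet). After the glucose tolerance test, mice stayed on their diets for 5 d more and were fasted overnight. Epididymal and retroperitoneal fat pads were excised and weighed. Significance versus HFD by one-way ANOVA.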

[5] = Selectivity for PTP1B over membrane proximal catalytic domain of LAR
Mus musculus [6] = assay: Antiobesity activity in high fat diet-induced obese C57BL/6J Jms Slc mouse model assessed as epididymal fat at 143 mg/kg/day, po for 4 weeks administered with high fat diet followed by 5 days recovery period on their own high fat diet with drug (Rvb= 1.87 +/- 0.08 g); format: functional; summary of the method: as §3
[7] = target: Receptor-type tyrosine-protein phosphatase F (Homo sapiens, UniProt P10586); assay: Inhibition of membrane proximal catalytic domain of LAR; summary of the method: as §1
Mus musculus [8] = assay: Hypoglycemic activity in high fat diet-induced obese C57BL/6J Jms Slc mouse model assessed as non-esterified free fatty acid level at 143 mg/kg/day, po for 4 weeks administered with high fat diet followed by 5 days recovery period on their own high fat diet with drug (Rvb= 0.71 +/- 0.22 mM); format: functional
Summary of the method: (§4)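 HFD-obese mice (8 wk HFD) received HFD with drug in the diet (2.0 g/kg diet) for 4 wk, then continued 5 d on their diets. After an overnight fast and anesthesia, blood was taken by cardiac puncture. Serum triglyceride and total cholesterol were measured by enzymatic kits, and NEFA by a half-micro test kit. Mean ± SD, n = 8/group; one-way ANOVA.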

Mus musculus [9] = assay: Hypoglycemic activity in high fat diet-induced obese C57BL/6J Jms Slc mouse model assessed as total cholesterol level at 143 mg/kg/day, po for 4 weeks administered with high fat diet followed by 5 days recovery period on their own high fat diet with drug (Rvb= 152 +/- 6 mg/dL); format: functional; summary of the method: as §4
Mus musculus [10] = assay: Hypoglycemic activity in high fat diet-induced obese C57BL/6J Jms Slc mouse model at 143 mg/kg/day, po for 4 weeks administered with high fat diet by glucose tolerance test; format: functional, organism-based
Summary of the method: (§5)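 After 8 wk of HFD and 4 wk of HFD with drug in the diet (2.0 g/kg diet), mice were fasted 6 h. Fasting blood glucose was taken at 0 min, glucose was then injected intraperitoneally, and tail blood was sampled at timed intervals up to 120 min.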

[11] = target: Tyrosine-protein phosphatase non-receptor type 6 (Homo sapiens, UniProt P29350); assay: Inhibition of SHP1 catalytic domain expressed in Escherichia coli; summary of the method: as §1
[12] = Inhibition of Yersinia YOP
Summary of the method: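 Purchased YOP enzyme at 50 units (manufacturer's definition)/mL, with p-nitrophenyl phosphate substrate at 2 mM in the reaction mixture. pNPP hydrolase activity was measured across a range of inhibitor concentrations to derive IC50. Ki was obtained from IC50 = Ki(1 + [S]/KM). Values are mean and SD of two or more experiments.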

[13] = Selectivity for PTP1B over TC-PTP
Mus musculus [14] = assay: Hypoglycemic activity in high fat diet-induced obese C57BL/6J Jms Slc mouse model assessed as reduction in fasting blood glucose level at 143 mg/kg/day, po for 4 weeks administered with high fat diet measured after 6 hrs of fasting; format: functional, organism-based; summary of the method: as §5
[15] = Selectivity for PTP1B over yeast PTP1
Mus musculus [16] = assay: Hypoglycemic activity in high fat diet-induced obese C57BL/6J Jms Slc mouse model assessed as triglyceride level at 143 mg/kg/day, po for 4 weeks administered with high fat diet followed by 5 days recovery period on their own high fat diet with drug (Rvb= 124 +/- 16 mg/dL); format: functional; summary of the method: as §4
[17] = Inhibition of yeast PTP1; design: species or system Saccharomyces cerevisiae; summary of the method: as §1
Mus musculus [18] = assay: Antiobesity activity in high fat diet-induced obese C57BL/6J Jms Slc mouse model assessed as decrease in body weight gain per kilocalories of food intake at 143 mg/kg/day, po for 4 weeks administered with high fat diet; format: functional; design: scale not given: the % may be the effect or the level left; summary of the method: as §2

Chain of Tyrosine-protein phosphatase non-receptor type 6 (P29350 whole entry, the tested form may be a part): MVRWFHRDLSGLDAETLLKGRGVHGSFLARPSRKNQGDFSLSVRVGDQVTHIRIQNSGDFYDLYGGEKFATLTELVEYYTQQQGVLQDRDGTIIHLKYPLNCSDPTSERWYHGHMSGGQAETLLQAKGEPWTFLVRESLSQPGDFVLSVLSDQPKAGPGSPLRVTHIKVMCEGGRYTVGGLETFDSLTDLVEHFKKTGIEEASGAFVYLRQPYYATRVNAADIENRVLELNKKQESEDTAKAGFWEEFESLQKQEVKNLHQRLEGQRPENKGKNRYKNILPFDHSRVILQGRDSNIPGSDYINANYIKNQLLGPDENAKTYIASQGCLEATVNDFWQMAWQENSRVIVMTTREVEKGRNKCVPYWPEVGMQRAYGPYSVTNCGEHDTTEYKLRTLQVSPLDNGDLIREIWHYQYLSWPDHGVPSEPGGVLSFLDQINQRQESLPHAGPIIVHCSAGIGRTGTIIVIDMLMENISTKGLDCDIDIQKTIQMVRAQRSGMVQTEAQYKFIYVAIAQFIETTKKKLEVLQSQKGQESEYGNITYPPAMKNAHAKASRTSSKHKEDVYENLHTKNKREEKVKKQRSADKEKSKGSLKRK
Chain of Receptor-type tyrosine-protein phosphatase F (P10586 whole entry, the tested form may be a part): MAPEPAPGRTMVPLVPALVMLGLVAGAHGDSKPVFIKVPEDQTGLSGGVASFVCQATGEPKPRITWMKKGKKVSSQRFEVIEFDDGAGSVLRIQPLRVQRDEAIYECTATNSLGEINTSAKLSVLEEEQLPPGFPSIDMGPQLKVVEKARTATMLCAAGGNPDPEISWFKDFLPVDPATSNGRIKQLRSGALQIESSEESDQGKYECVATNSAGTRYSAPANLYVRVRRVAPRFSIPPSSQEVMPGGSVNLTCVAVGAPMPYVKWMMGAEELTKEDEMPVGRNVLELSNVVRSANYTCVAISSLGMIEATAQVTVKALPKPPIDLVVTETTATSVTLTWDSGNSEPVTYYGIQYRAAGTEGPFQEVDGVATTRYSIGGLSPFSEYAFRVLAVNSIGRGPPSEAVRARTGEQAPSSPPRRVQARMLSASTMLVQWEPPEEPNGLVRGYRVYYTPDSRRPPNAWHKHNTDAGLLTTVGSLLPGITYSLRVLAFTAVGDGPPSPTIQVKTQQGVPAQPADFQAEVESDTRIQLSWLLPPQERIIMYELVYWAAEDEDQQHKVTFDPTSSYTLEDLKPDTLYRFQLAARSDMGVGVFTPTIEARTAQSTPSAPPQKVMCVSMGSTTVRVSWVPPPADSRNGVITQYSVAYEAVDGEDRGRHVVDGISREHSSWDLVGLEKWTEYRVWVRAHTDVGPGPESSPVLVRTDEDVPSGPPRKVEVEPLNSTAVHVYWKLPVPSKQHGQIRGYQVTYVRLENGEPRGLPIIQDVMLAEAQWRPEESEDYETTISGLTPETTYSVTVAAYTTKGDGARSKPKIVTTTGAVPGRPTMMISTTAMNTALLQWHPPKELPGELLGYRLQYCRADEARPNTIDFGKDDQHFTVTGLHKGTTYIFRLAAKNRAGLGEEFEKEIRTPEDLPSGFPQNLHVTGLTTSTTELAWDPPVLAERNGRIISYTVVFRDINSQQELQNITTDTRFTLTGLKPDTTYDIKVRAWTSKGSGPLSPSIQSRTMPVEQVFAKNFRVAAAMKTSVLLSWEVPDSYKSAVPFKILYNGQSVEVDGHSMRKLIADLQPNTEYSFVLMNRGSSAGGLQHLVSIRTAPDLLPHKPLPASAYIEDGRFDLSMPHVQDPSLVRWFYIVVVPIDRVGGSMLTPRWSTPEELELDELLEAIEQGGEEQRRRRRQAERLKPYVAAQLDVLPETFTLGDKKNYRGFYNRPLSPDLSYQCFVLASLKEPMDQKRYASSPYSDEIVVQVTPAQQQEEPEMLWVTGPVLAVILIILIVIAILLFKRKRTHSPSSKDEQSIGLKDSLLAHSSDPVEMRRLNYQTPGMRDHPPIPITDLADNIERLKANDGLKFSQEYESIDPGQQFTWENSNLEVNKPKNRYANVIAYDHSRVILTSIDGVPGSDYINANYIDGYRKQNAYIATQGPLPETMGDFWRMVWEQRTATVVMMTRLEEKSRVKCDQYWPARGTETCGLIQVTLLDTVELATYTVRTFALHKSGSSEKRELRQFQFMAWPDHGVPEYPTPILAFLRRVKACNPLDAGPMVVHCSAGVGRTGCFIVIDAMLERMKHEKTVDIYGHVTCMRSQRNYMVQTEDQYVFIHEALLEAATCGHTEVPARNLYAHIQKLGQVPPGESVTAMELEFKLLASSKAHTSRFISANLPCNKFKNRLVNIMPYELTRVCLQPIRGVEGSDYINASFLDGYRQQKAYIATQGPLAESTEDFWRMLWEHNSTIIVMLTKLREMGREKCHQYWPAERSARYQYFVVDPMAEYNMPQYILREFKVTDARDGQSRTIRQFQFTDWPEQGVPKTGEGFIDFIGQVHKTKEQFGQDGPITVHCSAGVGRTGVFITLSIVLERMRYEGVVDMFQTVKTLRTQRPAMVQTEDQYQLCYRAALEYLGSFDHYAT

Compound: O=C1NC(=O)/C(=C/c2ccc(OCc3ccc(F)cc3)c(Br)c2)S1
- IC50 [1]: 11 µM

Compound: O=C1NC(=O)/C(=C/c2cc(Br)ccc2OCc2cc(C(F)(F)F)cc(C(F)(F)F)c2)S1
- IC50 [2]: 16 µM
- Ki [2]: 4.5 µM
- Activity (Mus musculus [3]): 2.16 g
- Activity (Mus musculus [4]): 0.42 g
- fold change (FC) [5]: > 20
- Activity (Mus musculus [6]): 1.27 g
- IC50 [7]: > 100 µM
- Activity (Mus musculus [8]): 0.22 mM
- Activity (Mus musculus [9]): 125 mg/dL
- Activity (Mus musculus [10]): Active
- IC50 [1]: 5 µM
- Ki [1]: 2.1 µM
- IC50 [11]: 5.8 µM
- Ki [11]: 2.2 µM
- IC50 [12]: 6 µM
- fold change (FC) [13]: 2.2
- Activity (Mus musculus [14]): inactive
- fold change (FC) [15]: 3.7
- Activity (Mus musculus [16]): 78 mg/dL
- IC50 [17]: 18 µM
- Ki [17]: 7.7 µM
- Activity (Mus musculus [18]): 0.68%

Compound: O=C1NC(=O)/C(=C/c2ccc(OCc3ccc(C(F)(F)F)cc3)c(Br)c2)S1
- IC50 [1]: 5 µM

Compound: O=C1NC(=O)/C(=C/c2ccc(OCc3ccc(F)cc3)cc2)S1
- IC50 [1]: 68 µM

Compound: Cc1c(C)c2c(c(C)c1O)CCC(C)(COc1ccc(CC3SC(=O)NC3=O)cc1)O2 (stereo unspecified) [TROGLITAZONE]
- IC50 [1]: 55 µM

Compound: O=C1NC(=O)/C(=C/c2ccc(OCc3ccc(C(F)(F)F)cc3)cc2)S1
- IC50 [1]: 14 µM

Compound: O=C1NC(=O)/C(=C/c2ccc(OCc3ccccc3)cc2)S1
- IC50 [1]: 64 µM

Compound: O=C1NC(=O)/C(=C/c2cc(Br)ccc2OCc2ccc(C(F)(F)F)cc2)S1
- IC50 [1]: 8 µM

Compound: O=C1NC(=O)/C(=C/c2cc(Br)ccc2OCc2cccc(C(F)(F)F)c2)S1
- IC50 [1]: 8 µM

Compound: O=C1NC(=O)/C(=C/c2cc(-c3ccccc3)ccc2OCc2ccccc2)S1
- IC50 [1]: 16 µM

Compound: O=C1NC(=O)/C(=C/c2ccc(OCc3ccccc3)c(-c3ccccc3)c2)S1
- IC50 [1]: 9 µM

Compound: O=C1NC(=O)/C(=C/c2cc(Br)ccc2OCc2ccccc2)S1
- IC50 [1]: 9 µM

Compound: O=C1NC(=O)/C(=C/c2cc(F)ccc2OCc2ccc(C(F)(F)F)cc2)S1
- IC50 [1]: 15 µM

Compound: O=C1NC(=O)/C(=C/c2cc(F)ccc2OCc2cc(C(F)(F)F)cc(C(F)(F)F)c2)S1
- IC50 [1]: 8 µM

Compound: O=C1NC(=O)/C(=C/c2cc(Br)ccc2OCc2ccc(F)cc2)S1
- IC50 [1]: 23 µM

Compound: O=C1NC(=O)/C(=C/c2cc(Br)ccc2OCc2ccccc2C(F)(F)F)S1
- IC50 [1]: 8 µM

Compound: O=C1NC(=O)/C(=C/c2ccc(OCc3ccc(C(F)(F)F)cc3)c(-c3ccccc3)c2)S1
- IC50 [1]: 6 µM

Compound: CCc1ccc(CCOc2ccc(CC3SC(=O)NC3=O)cc2)nc1 (stereo unspecified) [PIOGLITAZONE]
- IC50 [1]: 220 µM

Compound: CN(CCOc1ccc(CC2SC(=O)NC2=O)cc1)c1ccccn1 (stereo unspecified) [ROSIGLITAZONE]
- IC50 [1]: 400 µM

Compound: O=C1NC(=O)/C(=C/c2ccc(OCc3ccccc3)c(Br)c2)S1
- IC50 [1]: 15 µM
